In ChEMBL document CHEMBL3769305, “Glucose-functionalized amino-OPEs as biocompatible photosensitizers in PDT” (Eur J Med Chem, 2016):
The source made the active and inactive calls. The calls are words filed in the database; no cut-off is given here.

What was measured:
[1] = Dark toxicity against human HeLa cells assessed as cell survival at 3 uM incubated for 6 hrs measured after 24 hrs by MTT assay; type: cell-based; conditions: read-out: Survival
Summary of the method: (§1)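 Cells (HaCaT and HeLa in DMEM, HEp-2 in RPMI, each with 10% FBS, at 37 °C and 5% CO2) were treated at 60–70% confluence. The compound was added from a 10^-3 M DMSO stock in medium with 1% FBS (final DMSO <0.5%) at 3·10^-6 to 2.5·10^-5 M and kept in the dark (6 h per table footnote, 18 h per methods). After 24 h, MTT at 50 µg/mL for 4 h, read at 542 nm as % of control OD.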

[2] = Induction of microtubule disruption in human Hep2 cells assessed as abnormality in chromosome distribution at LD50 after 24 hrs by immunofluorescence assay in presence of UVA light; type: cell-based; conditions: HEp-2
HEp-2 [3] = assay: Induction of necrotic morphological changes in human Hep2 cells at LD50 after 24 hrs by Hoechst 33258 staining-based fluorescence microscopy in presence of UVA light; type: functional, cell-based
HeLa [4] = assay: Phototoxicity against human HeLa cells assessed as cell lethality at 3 to 250 uM incubated for 6 hrs followed by UV irradiation at 2 J/cm'2 measured after 24 hrs by MTT assay; type: functional
Summary of the method: (§2)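 Cultures at 60–70% confluence were loaded with the photosensitizer for 6 h in medium with 1% FBS and <0.5% DMSO. Medium was then replaced and cells were irradiated with UVA (300–400 nm, 15.9 W/m² at 10 cm), then washed and kept in complete medium for 24 h. Survival was read by MTT (50 µg/mL, 4 h, 542 nm) as % of untreated control OD.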

[5] = Dark toxicity against human Hep2 cells assessed as cell survival at 10 uM incubated for 6 hrs measured after 24 hrs by MTT assay; type: cell-based, HEp-2; conditions: read-out: Survival; summary of the method: as §1
HEp-2 [6] = assay: Increase in mitotic nuclei level in human Hep2 cells at LD50 after 24 hrs by Hoechst 33258 staining-based fluorescence microscopy in presence of UVA light; type: functional, cell-based
[7] = Drug uptake in golgi apparatus of human HaCaT cells at 1 uM after 6 hrs by NBD dye-based fluorescence microscopy; type: ADME, cell-based
Summary of the method: (§3)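 Cells grown on glass coverslips were incubated with 1×10^-6 M photosensitizer for 6 h at 37 °C, washed twice in PBS and imaged live by fluorescence microscopy. Organelle probes (ER-Tracker, ex 374/em 430 nm; NBD-Golgi, ex 466/em 536 nm) were applied for 30 min at the supplier's concentrations, and their patterns were compared with the compound signal.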

HaCaT [8] = assay: Induction of apoptotic morphological changes in human HaCaT cells at LD50 after 24 hrs by Hoechst 33258 staining-based fluorescence microscopy in presence of UVA light; type: cell-based
HEp-2 [9] = assay: Induction of cell morphological changes in human Hep2 cells assessed as cell detachment from substrate at 3 to 5 uM after 24 hrs by Hoechst 33258 staining-based phase contrast microscopy in presence of UVA light; type: functional
HeLa [10] = assay: Induction of necrotic morphological changes in human HeLa cells at LD50 after 24 hrs by Hoechst 33258 staining-based fluorescence microscopy in presence of UVA light; type: functional, cell-based
HaCaT [11] = assay: Induction of cell morphological changes in human HaCaT cells assessed as appearance of apoptotic cells with membrane blebbing at 3 to 5 uM after 24 hrs by Hoechst 33258 staining-based phase contrast microscopy in presence of UVA light
HaCaT [12] = assay: Phototoxicity against human HaCaT cells assessed as cell lethality at 3 to 250 uM incubated for 6 hrs followed by UV irradiation at 0.5 J/cm'2 measured after 24 hrs by MTT assay; type: cell-based; summary of the method: as §2
HeLa [13] = assay: Induction of apoptosis in human HeLa cells at LD50 after 24 hrs by acridine orange/ethidium bromide staining-based assay in presence of 0.25 to 0.5 J/cm'2 UVA light; type: functional, cell-based
HeLa [14] = assay: Induction of microtubule disruption in human HeLa cells assessed as increase in altered metaphase at LD50 after 24 hrs by immunofluorescence assay in presence of UVA light; type: cell-based
HeLa [15] = assay: Induction of cell morphological changes in human HeLa cells assessed as appearance of rounded cells at 3 to 5 uM after 24 hrs by Hoechst 33258 staining-based phase contrast microscopy in presence of UVA light; type: functional
HeLa [16] = assay: Increase in mitotic nuclei level in human HeLa cells at LD50 after 24 hrs by Hoechst 33258 staining-based fluorescence microscopy in presence of UVA light; type: functional, cell-based
HEp-2 [17] = assay: Phototoxicity against human Hep2 cells assessed as appearance of rounded cells at LD50 after 24 hrs by acridine orange/ethidium bromide staining-based assay in presence of 0.25 to 0.5 J/cm'2 UVA light; type: functional, cell-based
Summary of the method: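 Cells (HaCaT, HeLa in DMEM; HEp-2 in RPMI; 10% FBS) at 60–70% confluence were incubated 6 h with 3·10^-6 M photosensitizer (DMSO stock diluted in medium with 1% FBS, final DMSO <0.5%). Medium was replaced and cells were given 0.25 J/cm² UVA (300–400 nm). 24 h later, cells were stained live with 50 µg/ml AO plus 50 µg/ml EtBr in PBS. Within 15 min, 200 cells per condition were scored as living, rounded, apoptotic or necrotic.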

[18] = Drug uptake in endoplasmic reticulum of human Hep2 cells at 1 uM after 6 hrs by ER-tracker dye-based fluorescence microscopy; type: ADME, cell-based; conditions: hep-2, 6 h; summary of the method: as §3
HeLa [19] = assay: Induction of apoptotic morphological changes in human HeLa cells at LD50 after 24 hrs by Hoechst 33258 staining-based fluorescence microscopy in presence of UVA light; type: functional, cell-based
[20] = Dark toxicity against human Hep2 cells assessed as cell survival at 5 uM incubated for 6 hrs measured after 24 hrs by MTT assay; type: cell-based, HEp-2; conditions: read-out: Survival; summary of the method: as §1
HeLa [21] = assay: Induction of morphological changes in human HeLa cells assessed as nuclear retraction at LD50 after 24 hrs by Hoechst 33258 staining-based fluorescence microscopy in presence of UVA light; type: functional, cell-based
HaCaT [22] = assay: Induction of apoptosis in human HaCaT cells at LD50 after 24 hrs by acridine orange/ethidium bromide staining-based assay in presence of 0.25 to 0.5 J/cm'2 UVA light; type: cell-based
HaCaT [23] = assay: Induction of necrosis in human HaCaT cells at LD50 after 24 hrs by acridine orange/ethidium bromide staining-based assay in presence of 0.25 to 0.5 J/cm'2 UVA light; type: cell-based
[24] = Phototoxicity against human Hep2 cells assessed as cell lethality at 3 to 250 uM incubated for 6 hrs followed by UV irradiation at 2 J/cm'2 measured after 24 hrs by MTT assay; type: functional, HEp-2; summary of the method: as §2
[25] = Phototoxicity against human HaCaT cells incubated for 6 hrs followed by UV irradiation at 0.25 J/cm'2 measured after 24 hrs by MTT assay; type: cell-based; conditions: read-out: LD50; summary of the method: as §2
[26] = Dark toxicity against human HeLa cells assessed as cell survival at 10 uM incubated for 6 hrs measured after 24 hrs by MTT assay; type: cell-based; conditions: read-out: Survival; summary of the method: as §1
HeLa [27] = assay: Induction of cell morphological changes in human HeLa cells assessed as cellular stretching at 3 to 5 uM after 24 hrs by Hoechst 33258 staining-based phase contrast microscopy in presence of UVA light; type: functional

SMILES | viability at 6 h, 3 µM [1] [%] | Activity [2] | Activity (HEp-2 [3]) | mortality (HeLa [4]) [%] | viability at 6 h, 10 µM [5] [%] | Activity (HEp-2 [6]) | Drug uptake [7] | Activity (HaCaT [8]) | Activity (HEp-2 [9]) | Activity (HeLa [10]) | Activity (HaCaT [11]) | mortality (HaCaT [12]) [%] | Activity (HeLa [13]) | Activity (HeLa [14]) | Activity (HeLa [15]) | Activity (HeLa [16]) | Activity (HEp-2 [17]) | Drug uptake [18] | Activity (HeLa [19]) | viability at 6 h, 5 µM [20] [%] | also measured
COc1cc(C#Cc2ccc(C#CCO[C@@H]3O[C@H](CO)[C@@H](O)[C@H](O)[C@H]3O)cc2N(C)C)c(OC)cc1C#Cc1ccc(C#CCO[C@@H]2O[C@H](CO)[C@@H](O)[C@H](O)[C@H]2O)cc1N(C)C | 96.6 | Active | Active | >50 | 80.1 | Active | Active | Toxic | Active | Active | Toxic | > 50 | Active | Active | Active | Active | Active | Active | Active | 95.7 | Activity (HeLa [21]): Active; Activity (HaCaT [22]): Toxic; Activity (HaCaT [23]): Toxic; mortality [24]: >50%; CC50 at 24 h [25]: 3 µM; viability at 6 h, 10 µM [26]: 76.9%; Activity (HeLa [27]): Active
COc1cc(C#Cc2ccc(C#Cc3cc(OC)c(C#CCO[C@@H]4O[C@H](CO)[C@@H](O)[C@H](O)[C@H]4O)cc3OC)c(N(C)C)c2)c(OC)cc1C#CCO[C@@H]1O[C@H](CO)[C@@H](O)[C@H](O)[C@H]1O | 96.4 | Active | Active | >50 | 85.6 | Active | Active | Toxic | Active | Active | Toxic | > 50 | Active | Active | Active | Active | Active | Active | Active | 96.3 | Activity (HeLa [21]): Active; Activity (HaCaT [22]): Toxic; Activity (HaCaT [23]): Toxic; mortality [24]: >50%; CC50 at 24 h [25]: 3 µM; viability at 6 h, 10 µM [26]: 82.2%; Activity (HeLa [27]): Active
